This passage reports fold change (FC) and inhibition results from ChEMBL document CHEMBL5653631, “A Potent and Selective ULK1 Inhibitor Suppresses Autophagy and Sensitizes Cancer Cells to Nutrient Stress” (iScience, 2018).

Test [1] has as its target Serine/threonine-protein kinase MARK1 (Homo sapiens) (UniProt Q9P0L2). Put plainly: Inhibition of human recombinant MARK1 at 40 nM related to control ULK1.
Test [2] deals with Cyclin-dependent kinase 6 (Homo sapiens) (UniProt Q00534). Briefly: Inhibition of human recombinant CDK6 at 40 nM in presence of ATP by radiometric assay relative to control.
Test [3] addresses Tau-tubulin kinase 1 (Homo sapiens) (UniProt Q5TCY1). Briefly: Inhibition of human recombinant TTBK1 at 500 nM in presence of ATP by radiometric assay relative to control.
The target of test [4] is T1, Serine/threonine-protein kinase Nek1 (Homo sapiens) (UniProt Q96PY6).
T1 sequence (whole entry): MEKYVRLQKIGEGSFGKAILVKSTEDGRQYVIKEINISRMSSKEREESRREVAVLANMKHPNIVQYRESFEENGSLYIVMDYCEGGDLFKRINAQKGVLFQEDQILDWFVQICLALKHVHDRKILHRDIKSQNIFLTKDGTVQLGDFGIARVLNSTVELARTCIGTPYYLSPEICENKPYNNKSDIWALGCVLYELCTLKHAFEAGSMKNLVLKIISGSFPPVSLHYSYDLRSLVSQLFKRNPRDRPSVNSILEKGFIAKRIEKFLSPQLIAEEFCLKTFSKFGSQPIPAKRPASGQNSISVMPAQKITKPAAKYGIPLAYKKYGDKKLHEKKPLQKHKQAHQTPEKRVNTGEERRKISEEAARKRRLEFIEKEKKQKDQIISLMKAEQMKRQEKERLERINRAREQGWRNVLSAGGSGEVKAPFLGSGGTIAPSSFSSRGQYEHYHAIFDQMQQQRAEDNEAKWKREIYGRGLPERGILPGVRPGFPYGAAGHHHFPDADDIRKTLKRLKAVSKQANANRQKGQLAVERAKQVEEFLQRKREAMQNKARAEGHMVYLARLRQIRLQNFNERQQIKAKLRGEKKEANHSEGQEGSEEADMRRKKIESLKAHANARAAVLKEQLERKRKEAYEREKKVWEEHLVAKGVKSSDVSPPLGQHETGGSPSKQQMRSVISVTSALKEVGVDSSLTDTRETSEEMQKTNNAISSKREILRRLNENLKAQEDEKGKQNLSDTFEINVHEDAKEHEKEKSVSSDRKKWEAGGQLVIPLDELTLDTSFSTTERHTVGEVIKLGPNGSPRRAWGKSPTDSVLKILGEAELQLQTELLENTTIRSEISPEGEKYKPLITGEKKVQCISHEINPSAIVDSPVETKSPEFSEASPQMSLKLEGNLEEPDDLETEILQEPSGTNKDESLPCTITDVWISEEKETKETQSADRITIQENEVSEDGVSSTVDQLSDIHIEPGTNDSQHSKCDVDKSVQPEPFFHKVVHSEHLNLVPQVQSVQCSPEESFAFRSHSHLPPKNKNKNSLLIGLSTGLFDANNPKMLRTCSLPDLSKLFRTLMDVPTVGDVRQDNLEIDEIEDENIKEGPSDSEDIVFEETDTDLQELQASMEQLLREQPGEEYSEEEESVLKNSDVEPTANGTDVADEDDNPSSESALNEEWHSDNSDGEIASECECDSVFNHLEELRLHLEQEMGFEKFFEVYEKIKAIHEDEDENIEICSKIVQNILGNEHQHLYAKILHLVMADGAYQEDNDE
Briefly: Inhibition of human recombinant NEK1 at 500 nM related to control ULK1.

The target in test [5] is Serine/threonine-protein kinase B-raf (Homo sapiens) (UniProt P15056). Put plainly: Inhibition of human recombinant BRAF at 500 nM in presence of ATP by radiometric assay relative to control. Summed up:
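Part of a radiometric in vitro activity panel of 327 recombinant human kinases. Each kinase was tested in duplicate at one inhibitor concentration. Activity remaining was expressed as a percentage of the vehicle control, and percent inhibition was taken as 100 minus that value.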

Test [6] concerns the target T2, NUAK family SNF1-like kinase 2 (Homo sapiens) (UniProt Q9H093).
T2 sequence (whole entry): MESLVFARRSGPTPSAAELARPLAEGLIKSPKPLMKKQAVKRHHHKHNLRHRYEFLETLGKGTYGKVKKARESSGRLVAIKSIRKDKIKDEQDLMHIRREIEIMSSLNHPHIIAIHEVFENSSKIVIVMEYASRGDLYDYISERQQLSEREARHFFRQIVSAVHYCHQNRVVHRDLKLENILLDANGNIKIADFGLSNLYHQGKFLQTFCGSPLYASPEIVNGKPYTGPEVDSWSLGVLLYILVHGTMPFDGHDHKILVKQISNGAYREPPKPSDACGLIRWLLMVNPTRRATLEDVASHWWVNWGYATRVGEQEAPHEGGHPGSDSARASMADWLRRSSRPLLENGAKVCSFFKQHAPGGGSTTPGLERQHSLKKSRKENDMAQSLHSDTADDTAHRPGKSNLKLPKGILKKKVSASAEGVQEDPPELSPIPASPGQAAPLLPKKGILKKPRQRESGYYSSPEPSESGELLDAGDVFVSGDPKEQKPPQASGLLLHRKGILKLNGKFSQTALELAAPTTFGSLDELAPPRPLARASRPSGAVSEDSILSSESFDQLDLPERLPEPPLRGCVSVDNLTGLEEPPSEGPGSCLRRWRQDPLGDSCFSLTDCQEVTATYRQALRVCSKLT
Briefly: Inhibition of human recombinant NuaK2 at 500 nM related to control ULK1.

Test [7] deals with DNA-PK/Ku70/Ku85 (Homo sapiens) (UniProt P78527+P12956+P13010). Put plainly: Inhibition of human recombinant DNAPK at 500 nM related to control ULK1. The test is classed as protein-complex assay.
The target of test [8] is Cyclin-dependent kinase 9 (Homo sapiens) (UniProt P50750). Put plainly: Inhibition of human recombinant CDK9 at 15 nM in presence of ATP by radiometric assay relative to control.
Test [9] concerns the target Serine/threonine-protein kinase tousled-like 2 (Homo sapiens) (UniProt Q86UE8). Briefly: Inhibition of human recombinant TLK2 at 15 nM related to control ULK1.

One may read the inhibition as the change of the read-out against control, counted positive when it falls.

Chain of Tau-tubulin kinase 1 (Homo sapiens) (Q5TCY1 whole entry): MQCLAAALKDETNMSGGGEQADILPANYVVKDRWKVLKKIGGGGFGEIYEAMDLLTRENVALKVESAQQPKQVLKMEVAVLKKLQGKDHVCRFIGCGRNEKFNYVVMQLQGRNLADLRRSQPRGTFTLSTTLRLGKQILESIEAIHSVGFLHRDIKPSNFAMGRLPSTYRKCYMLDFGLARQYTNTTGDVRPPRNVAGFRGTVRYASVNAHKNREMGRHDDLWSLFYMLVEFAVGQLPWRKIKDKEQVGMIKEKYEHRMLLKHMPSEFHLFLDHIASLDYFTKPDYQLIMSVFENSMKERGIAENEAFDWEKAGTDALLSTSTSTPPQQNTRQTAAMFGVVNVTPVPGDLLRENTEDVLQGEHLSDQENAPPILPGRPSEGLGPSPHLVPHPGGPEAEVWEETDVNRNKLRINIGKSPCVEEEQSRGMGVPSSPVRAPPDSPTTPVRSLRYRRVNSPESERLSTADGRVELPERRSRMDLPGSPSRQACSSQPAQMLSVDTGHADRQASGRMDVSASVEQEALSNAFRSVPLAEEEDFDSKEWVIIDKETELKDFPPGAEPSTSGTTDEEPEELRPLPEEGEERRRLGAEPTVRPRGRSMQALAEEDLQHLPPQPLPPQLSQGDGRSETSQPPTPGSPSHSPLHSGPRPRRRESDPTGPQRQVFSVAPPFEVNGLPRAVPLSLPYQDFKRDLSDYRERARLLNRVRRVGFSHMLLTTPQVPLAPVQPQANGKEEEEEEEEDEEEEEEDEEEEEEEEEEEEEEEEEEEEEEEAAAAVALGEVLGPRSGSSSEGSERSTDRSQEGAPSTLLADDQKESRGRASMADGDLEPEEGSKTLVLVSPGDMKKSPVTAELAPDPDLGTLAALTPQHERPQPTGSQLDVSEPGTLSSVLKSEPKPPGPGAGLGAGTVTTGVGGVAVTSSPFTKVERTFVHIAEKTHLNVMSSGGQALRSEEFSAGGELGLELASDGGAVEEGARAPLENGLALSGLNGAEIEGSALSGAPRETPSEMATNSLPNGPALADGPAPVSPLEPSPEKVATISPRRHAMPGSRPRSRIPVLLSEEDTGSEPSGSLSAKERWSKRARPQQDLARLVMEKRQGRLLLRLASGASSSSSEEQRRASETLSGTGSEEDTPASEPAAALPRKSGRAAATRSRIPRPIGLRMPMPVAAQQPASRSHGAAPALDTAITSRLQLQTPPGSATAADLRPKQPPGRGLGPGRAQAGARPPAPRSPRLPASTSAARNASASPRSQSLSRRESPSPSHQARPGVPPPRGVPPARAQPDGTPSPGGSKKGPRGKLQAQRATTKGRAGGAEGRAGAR
Chain of Cyclin-dependent kinase 6 (Homo sapiens) (Q00534 whole entry): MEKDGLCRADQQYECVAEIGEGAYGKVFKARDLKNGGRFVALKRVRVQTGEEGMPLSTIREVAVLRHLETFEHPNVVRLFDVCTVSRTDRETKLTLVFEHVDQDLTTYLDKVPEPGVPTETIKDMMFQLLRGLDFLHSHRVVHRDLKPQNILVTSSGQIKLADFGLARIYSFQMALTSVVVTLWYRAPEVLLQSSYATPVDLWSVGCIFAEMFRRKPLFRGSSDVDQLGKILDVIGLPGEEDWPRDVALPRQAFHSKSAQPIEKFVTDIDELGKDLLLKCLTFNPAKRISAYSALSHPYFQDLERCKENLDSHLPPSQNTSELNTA
Chain of Serine/threonine-protein kinase MARK1 (Homo sapiens) (Q9P0L2 whole entry, looked up): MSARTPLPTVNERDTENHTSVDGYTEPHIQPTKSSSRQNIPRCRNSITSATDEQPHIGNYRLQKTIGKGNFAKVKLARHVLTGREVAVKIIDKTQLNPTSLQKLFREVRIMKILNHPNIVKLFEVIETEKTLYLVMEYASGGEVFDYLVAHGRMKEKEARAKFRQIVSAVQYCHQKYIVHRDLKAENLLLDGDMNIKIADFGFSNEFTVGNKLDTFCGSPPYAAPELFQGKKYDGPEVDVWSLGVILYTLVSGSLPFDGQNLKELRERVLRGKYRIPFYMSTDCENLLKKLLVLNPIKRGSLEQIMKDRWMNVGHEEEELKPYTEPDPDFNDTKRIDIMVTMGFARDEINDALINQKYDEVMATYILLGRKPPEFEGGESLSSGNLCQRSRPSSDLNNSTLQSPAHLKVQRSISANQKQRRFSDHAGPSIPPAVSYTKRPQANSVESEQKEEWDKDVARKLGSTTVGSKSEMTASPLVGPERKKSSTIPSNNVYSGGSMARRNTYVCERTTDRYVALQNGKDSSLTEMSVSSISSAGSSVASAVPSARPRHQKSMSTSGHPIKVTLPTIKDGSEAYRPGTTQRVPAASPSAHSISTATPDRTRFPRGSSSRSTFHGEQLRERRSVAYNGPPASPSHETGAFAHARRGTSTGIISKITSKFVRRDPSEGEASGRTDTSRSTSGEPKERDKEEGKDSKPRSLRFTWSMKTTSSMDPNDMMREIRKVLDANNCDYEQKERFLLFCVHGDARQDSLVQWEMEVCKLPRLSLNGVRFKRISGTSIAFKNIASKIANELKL
Chain of Serine/threonine-protein kinase B-raf (Homo sapiens) (P15056 whole entry): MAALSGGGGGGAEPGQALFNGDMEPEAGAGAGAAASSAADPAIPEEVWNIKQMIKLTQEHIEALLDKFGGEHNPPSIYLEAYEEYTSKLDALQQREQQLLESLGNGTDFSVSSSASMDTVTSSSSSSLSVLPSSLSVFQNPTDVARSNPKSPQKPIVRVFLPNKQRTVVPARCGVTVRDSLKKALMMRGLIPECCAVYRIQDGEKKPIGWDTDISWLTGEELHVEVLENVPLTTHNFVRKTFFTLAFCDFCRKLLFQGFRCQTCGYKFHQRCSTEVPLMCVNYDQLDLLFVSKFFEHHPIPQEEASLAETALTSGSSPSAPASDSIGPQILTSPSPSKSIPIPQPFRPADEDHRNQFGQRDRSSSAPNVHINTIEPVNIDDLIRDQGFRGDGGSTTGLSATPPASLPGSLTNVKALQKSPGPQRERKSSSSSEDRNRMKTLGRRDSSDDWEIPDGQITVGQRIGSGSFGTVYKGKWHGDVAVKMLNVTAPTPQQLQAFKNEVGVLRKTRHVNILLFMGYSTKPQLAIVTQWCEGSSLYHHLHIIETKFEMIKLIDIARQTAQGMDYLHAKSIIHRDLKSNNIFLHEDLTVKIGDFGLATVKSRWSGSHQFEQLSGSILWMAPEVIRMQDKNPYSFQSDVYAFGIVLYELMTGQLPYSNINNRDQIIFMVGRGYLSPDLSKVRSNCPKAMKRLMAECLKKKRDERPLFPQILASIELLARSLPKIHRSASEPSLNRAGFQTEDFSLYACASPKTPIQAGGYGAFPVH
Chain of Serine/threonine-protein kinase tousled-like 2 (Homo sapiens) (Q86UE8 whole entry, looked up): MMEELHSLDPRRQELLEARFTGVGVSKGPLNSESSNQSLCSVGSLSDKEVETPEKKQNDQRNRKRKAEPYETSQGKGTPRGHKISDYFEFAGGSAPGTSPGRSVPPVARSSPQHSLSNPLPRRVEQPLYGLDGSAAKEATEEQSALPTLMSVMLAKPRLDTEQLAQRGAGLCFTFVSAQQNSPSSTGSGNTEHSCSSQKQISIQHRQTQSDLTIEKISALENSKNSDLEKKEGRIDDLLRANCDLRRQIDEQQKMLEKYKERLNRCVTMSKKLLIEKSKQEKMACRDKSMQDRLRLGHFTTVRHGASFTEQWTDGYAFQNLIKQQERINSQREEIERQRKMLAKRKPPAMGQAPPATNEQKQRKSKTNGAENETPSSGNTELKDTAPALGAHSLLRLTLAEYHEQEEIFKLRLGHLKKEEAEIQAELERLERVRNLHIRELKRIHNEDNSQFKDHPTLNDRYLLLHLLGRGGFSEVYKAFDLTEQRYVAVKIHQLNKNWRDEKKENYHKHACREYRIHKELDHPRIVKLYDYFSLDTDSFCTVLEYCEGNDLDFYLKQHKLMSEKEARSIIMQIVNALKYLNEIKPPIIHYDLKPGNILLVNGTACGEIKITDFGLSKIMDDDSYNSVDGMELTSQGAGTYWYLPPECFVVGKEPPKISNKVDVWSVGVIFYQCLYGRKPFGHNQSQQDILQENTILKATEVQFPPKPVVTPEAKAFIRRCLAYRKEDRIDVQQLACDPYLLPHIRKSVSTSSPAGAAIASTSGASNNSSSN
Chain of Cyclin-dependent kinase 9 (Homo sapiens) (P50750 whole entry): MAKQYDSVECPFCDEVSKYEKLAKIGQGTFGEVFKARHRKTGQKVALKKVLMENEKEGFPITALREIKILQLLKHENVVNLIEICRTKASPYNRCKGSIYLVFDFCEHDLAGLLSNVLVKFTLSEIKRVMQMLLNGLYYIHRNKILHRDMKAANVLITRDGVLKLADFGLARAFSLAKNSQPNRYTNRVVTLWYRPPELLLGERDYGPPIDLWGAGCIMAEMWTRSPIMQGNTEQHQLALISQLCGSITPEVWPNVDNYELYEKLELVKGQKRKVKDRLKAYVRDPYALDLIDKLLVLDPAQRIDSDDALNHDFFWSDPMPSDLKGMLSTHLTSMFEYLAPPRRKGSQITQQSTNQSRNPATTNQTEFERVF

Regarding `O=C(N[C@@H](C1CC1)C(F)(F)F)c1cc(-c2cnn3cc(-c4ccc(F)cc4)cnc23)cs1`, the fold change (FC) in test [1] stood at 0.4. For the same compound, in [2], the inhibition was determined as 3%.

With `CNC(=O)c1ccccc1Oc1nc(Nc2cc(OC)c(OC)c(OC)c2)ncc1Br`, the values for the inhibition in [3] and in [5] were 1% and 8%, respectively. In addition, the fold change (FC) in test [4] is 0.11; in test [6], 0.86; in test [7], 0.16.

Turning to `CC(C)[C@H](NC(=O)c1cc(-c2cnn3cc(-c4ccc(OCCN5CCCCC5)cc4)cnc23)cs1)C(F)(F)F`, in test [8], the inhibition was determined as 0%. Further, in [9], the fold change (FC) came to 0.03.
